Blank lines part the entries; values can stand above or below the compound they belong to.
How the values were obtained:
[1] = target: T1, Sphingosine 1-phosphate receptor 1 (Homo sapiens, UniProt P21453); assay: Antagonist activity at S1P1 receptor expressed in HEK293 cells assessed as inhibition of S1P-induced cAMP response after 90 mins by spectrophotometry; type: functional, cell-based
[2] = Drug uptake in nu/nu homozygous mouse plasma at 100 mg/kg, po as a solution in 10% EtOH/40% PEG400/water + 1:1 HCl after 1 hr by HPLC/MS/MS analysis; type: ADME, organism-based; set-up: dose 100 mg/kg, route oral
Procedure, shortened: (§1)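 Female Nu/Nu mice (~8 wk, 20-22 g) given a single 100 mpk oral dose at 10 mL/kg. Vehicles: 10% EtOH/45% or 40% PEG400/water + 1 molar equiv HCl, 10% EtOH/40% PEG400/20% Captisol + HCl, or 10% NMP/90% corn oil. Heparinized blood collected 1 and 4 h post-dose; plasma analysed by HPLC/MS/MS.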

[3] = Drug uptake in nu/nu homozygous mouse plasma at 100 mg/kg, po as a solution in 10% EtOH/40% PEG400/water + 1:1 HCl after 4 hrs by HPLC/MS/MS analysis; type: ADME, organism-based; set-up: dose 100 mg/kg, route oral; procedure, shortened: as §1
[4] = Drug uptake in nu/nu homozygous mouse plasma at 100 mg/kg, po as a suspension in 10% NMP/corn oil after 4 hrs by HPLC/MS/MS analysis; type: ADME, organism-based; set-up: dose 100 mg/kg, route oral; procedure, shortened: as §1
[5] = Drug uptake in nu/nu homozygous mouse plasma at 100 mg/kg, po as a suspension in 10% NMP/corn oil after 1 hr by HPLC/MS/MS analysis; type: ADME, organism-based; set-up: dose 100 mg/kg, route oral; procedure, shortened: as §1
[6] = Metabolic stability of the compound in mouse liver microsomes assessed as compound oxidation measuring disappearance of compound at 15 uM after 30 mins by LC/MS/MS analysis; type: ADME, Microsome; settings: read-out: Drug degradation
Procedure, shortened: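 Incubated in duplicate for 30 min at 37 °C: 15 µM compound, 0.15% DMSO, 0.5 mg/mL mouse liver microsomes, 1 mM NADPH, 100 mM potassium phosphate pH 7.4. Stopped with acetonitrile containing 0.1% formic acid. Parent remaining measured by LC/MS/MS; disappearance calculated relative to no-NADPH controls.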

[7] = Drug uptake in nu/nu homozygous mouse plasma at 100 mg/kg, po as a solution in 10% EtOH/45% PEG400/water + 1:1 HCl after 4 hrs by HPLC/MS/MS analysis; type: ADME, organism-based; set-up: dose 100 mg/kg, route oral; procedure, shortened: as §1
[8] = Drug uptake in nu/nu homozygous mouse plasma at 100 mg/kg, po as a solution in 10% EtOH/45% PEG400/water + 1:1 HCl after 1 hr by HPLC/MS/MS analysis; type: ADME, organism-based; set-up: dose 100 mg/kg, route oral; procedure, shortened: as §1
[9] = Antitumor activity against human MDA-MB-231T cells xenografted in athymic nude mouse assessed as tumor growth inhibition at 300 mg/kg, po qd for 14 days post implantation measured for 14 days; type: functional; settings: 336 h, read-out: TGI
Procedure, shortened: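 MDA-MB-231T cells grown in DMEM with 10% FBS. 1 x 10⁶ cells in ice-cold HBSS implanted into the mammary fat pad of female athymic nude (NCr) mice, 5-8 wk. Daily oral dosing at 10 mL/kg, solutions made fresh daily. Tumor weight measured twice weekly; TGI calculated against vehicle and staging-day weights; 2-tailed t-test, p<0.05.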

[10] = target: Sphingosine 1-phosphate receptor 3 (Homo sapiens, UniProt Q99500); assay: Antagonist activity at S1P3 receptor expressed in HEK293 cells assessed as inhibition of S1P-induced tango beta-arrestin recruitment preincubated for 30 mins prior S1P addition measured after 16 to 18 hrs by luciferase reporter gene assay; type: functional, cell-based
Mus musculus = assay: Toxicity in athymic nude mouse xenografted with human MDA-MB-231T cells assessed as body weight loss at 300 mg/kg, po qd for 14 days post implantation measured for 14 days; type: organism-based; set-up: dose 300 mg/kg, route oral; settings: in vivo, 336 h
Procedure, shortened: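 Female NCr athymic nude mice bearing mammary fat pad MDA-MB-231T tumors (1 x 10⁶ cells). Dosed orally once daily at 10 mL/kg from fresh solutions. Body weights recorded daily; clinical signs and survival monitored daily.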

[11] = target: T1, Sphingosine 1-phosphate receptor 1; assay: Antagonist activity at S1P1 receptor expressed in HEK293 cells assessed as inhibition of S1P-induced tango beta-arrestin recruitment preincubated for 30 mins prior S1P addition measured after 16 to 18 hrs by luciferase reporter gene assay; type: functional, cell-based
[12] = target: Sphingosine 1-phosphate receptor 2 (Homo sapiens, UniProt O95136); assay: Antagonist activity at S1P2 receptor expressed in HEK293 cells assessed as inhibition of S1P-induced tango beta-arrestin recruitment preincubated for 30 mins prior S1P addition measured after 16 to 18 hrs by luciferase reporter gene assay; type: functional, cell-based
Chain of Sphingosine 1-phosphate receptor 2 (O95136 whole entry): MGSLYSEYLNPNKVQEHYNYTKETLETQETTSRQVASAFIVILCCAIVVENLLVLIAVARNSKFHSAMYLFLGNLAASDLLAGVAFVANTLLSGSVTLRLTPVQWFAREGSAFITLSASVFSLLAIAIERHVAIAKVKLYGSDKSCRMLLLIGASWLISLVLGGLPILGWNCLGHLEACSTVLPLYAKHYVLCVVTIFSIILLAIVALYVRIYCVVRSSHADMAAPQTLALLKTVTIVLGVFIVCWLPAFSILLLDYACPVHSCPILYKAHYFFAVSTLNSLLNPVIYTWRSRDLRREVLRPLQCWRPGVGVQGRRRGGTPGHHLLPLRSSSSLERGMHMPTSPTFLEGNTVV

T1 sequence (P21453 whole entry): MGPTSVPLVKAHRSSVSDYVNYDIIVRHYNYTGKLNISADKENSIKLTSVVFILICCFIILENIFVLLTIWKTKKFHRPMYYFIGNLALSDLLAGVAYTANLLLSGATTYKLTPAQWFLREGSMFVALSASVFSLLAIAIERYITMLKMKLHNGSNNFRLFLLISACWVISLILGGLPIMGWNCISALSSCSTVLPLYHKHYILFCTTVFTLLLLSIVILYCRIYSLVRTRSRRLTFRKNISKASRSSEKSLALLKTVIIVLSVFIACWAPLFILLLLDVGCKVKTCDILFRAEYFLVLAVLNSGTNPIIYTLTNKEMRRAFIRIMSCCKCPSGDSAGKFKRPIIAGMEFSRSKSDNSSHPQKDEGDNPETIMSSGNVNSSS
Chain of Sphingosine 1-phosphate receptor 3 (Q99500 whole entry): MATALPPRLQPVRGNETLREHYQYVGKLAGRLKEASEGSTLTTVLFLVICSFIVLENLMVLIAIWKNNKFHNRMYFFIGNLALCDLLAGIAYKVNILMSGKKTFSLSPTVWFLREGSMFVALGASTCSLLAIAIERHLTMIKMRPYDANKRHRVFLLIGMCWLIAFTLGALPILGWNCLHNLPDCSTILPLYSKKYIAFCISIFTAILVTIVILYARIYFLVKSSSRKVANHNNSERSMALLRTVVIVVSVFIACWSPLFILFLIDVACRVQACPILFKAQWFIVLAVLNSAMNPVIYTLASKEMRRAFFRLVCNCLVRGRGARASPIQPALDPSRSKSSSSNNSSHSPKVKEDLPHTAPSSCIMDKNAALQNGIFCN

Structure (SMILES): O=C(Cc1cnc[nH]1)N[C@@H](COCc1ccccc1)C(=O)Nc1ccc(Oc2cccc(Cl)c2)cc1
- IC50 [1]: 96 nM

Structure (SMILES): CN(CC(=O)N[C@H](COCc1ccccc1)C(=O)Nc1ccc(Oc2ccccc2)cc1)C(=O)c1ccccc1
- IC50 [1]: > 10000 nM

Structure (SMILES): O=C(N[C@@H](COCc1ccccc1)C(=O)Nc1ccc(Oc2ccccc2)cc1)c1cnc[nH]1
- IC50 [1]: > 1000 nM

Structure (SMILES): O=C(Cc1cnc[nH]1)N[C@@H](COCc1ccccc1)C(=O)Nc1ccc(Oc2ccccc2)cc1
- concentration at 1 h [2]: 5 µM
- concentration at 4 h [3]: 3 µM
- concentration at 4 h [4]: 0.3 µM
- concentration at 1 h [5]: 4.4 µM
- metabolised at 0.5 h, 15 µM [6]: 28%
- IC50 [1]: 33 nM

Structure (SMILES): O=C(Cc1cc(Cl)ccc1Cl)N[C@@H](COCc1ccccc1)C(=O)Nc1ccc(Oc2ccccc2)cc1
- IC50 [1]: > 10000 nM

Structure (SMILES): O=C(Cc1ccccc1F)N[C@@H](COCc1ccccc1)C(=O)Nc1ccc(Oc2ccccc2)cc1
- IC50 [1]: 500 nM

Structure (SMILES): O=C(Cc1cnc[nH]1)N[C@@H](COCc1ccccc1)C(=O)Nc1ccc(Oc2ccc(Cl)cc2)cc1
- concentration at 4 h [7]: 11 µM
- concentration at 1 h [8]: 11 µM
- inhibition in vivo at 300 mg/kg [9]: 45%
- IC50 [10]: > 10000 nM
- Activity (Mus musculus): Non-toxic
- metabolised at 0.5 h, 15 µM [6]: 9%
- IC50 [1]: 32 nM
- IC50 [11]: 221 nM
- IC50 [12]: > 10000 nM

Structure (SMILES): O=C(Cc1cnc[nH]1)N[C@@H](COCc1ccccc1)C(=O)Nc1ccc(Oc2ccccc2Cl)cc1
- IC50 [1]: > 10000 nM

Structure (SMILES): O=C(Cc1cnc[nH]1)N[C@@H](COCc1ccccc1)C(=O)Nc1ccc(Nc2ccccc2)cc1
- IC50 [1]: 743 nM

Further lines, with some results ahead:

- IC50 [1]: 548 nM
Structure (SMILES): CN(CC(=O)N[C@@H](COCc1ccccc1)C(=O)Nc1ccc(Oc2ccccc2)cc1)C(=O)c1ccccc1

- IC50 [1]: 228 nM
Structure (SMILES): Cn1cnc(CC(=O)N[C@@H](COCc2ccccc2)C(=O)Nc2ccc(Oc3ccccc3)cc2)c1

- IC50 [1]: 211 nM
Structure (SMILES): O=C(Cc1cnc[nH]1)N[C@@H](COCc1ccccc1)C(=O)Nc1ccc(Oc2ccccc2)c(Cl)c1

- concentration at 1 h [2]: 8 µM
- concentration at 4 h [3]: 3 µM
- IC50 [10]: > 10000 nM
- metabolised at 0.5 h, 15 µM [6]: 9%
- IC50 [1]: 13 nM
- IC50 [11]: 284 nM
- IC50 [12]: > 10000 nM
Structure (SMILES): O=C(Cc1c[nH]cn1)N[C@@H](COCc1ccccc1)C(=O)Nc1ccc(Oc2ccc(F)cc2)cc1
- inhibition in vivo at 300 mg/kg [9]: 54%
- Activity (Mus musculus): Non-toxic

- IC50 [1]: 702 nM
Structure (SMILES): O=C(Cc1cnc[nH]1)N[C@@H](COCc1ccccc1)C(=O)Nc1ccc(OC2CCCCC2)cc1

- IC50 [1]: 152 nM
Structure (SMILES): O=C(Cc1c[nH]cn1)N[C@@H](COCc1ccccc1)C(=O)Nc1ccc(OCc2ccccc2)cc1

- IC50 [1]: > 10000 nM
Structure (SMILES): O=C(Cc1cnc[nH]1)N[C@@H](COCc1ccccc1)C(=O)Nc1ccc2oc3ccccc3c2c1

- IC50 [1]: > 10000 nM
Structure (SMILES): O=C(Cc1cnc[nH]1)N[C@@H](COCc1ccccc1)C(=O)Nc1ccc(Cc2ccccc2)cc1
